For assay [1], the target named is T1, Transient receptor potential cation channel subfamily A member 1 (Rattus norvegicus, UniProt Q6RI86). The assay can be described thus: Agonist activity at rat TRPA1 receptor expressed in HEK293 cells assessed as increase in intracellular Ca2+ concentration by spectrofluorimetric analysis. The format is cell-based. Summed up: (§1)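 HEK293 cells stably transfected with human TRPV1 or rat TRPA1 cDNA (pcDNA3, G-418 selection) were loaded 1 h at room temperature with Fluo-4-AM, washed and suspended in Tyrode's buffer pH 7.4. [Ca²⁺]i was read by stirred-cuvette spectrofluorimetry before and after adding test compound at various concentrations. Signal from untransfected cells was subtracted. Efficacy was taken as percent of ionomycin (4 µM) for TRPV1 and percent of allyl isothiocyanate (100 µM) for TRPA1; EC50 was also derived.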

The target in assay [2] is Transient receptor potential cation channel subfamily A member 1 (Rattus norvegicus) (UniProt Q6RI86). The assay can be described thus: Agonist activity at rat TRPA1 receptor expressed in HEK293 cells assessed as increase in intracellular Ca2+ concentration by spectrofluorimetric analysis relative to allyl isothiocyanate. Type of assay: cell-based. The essentials: as §1

Assay [3] concerns the target T2, Transient receptor potential cation channel subfamily V member 1 (Homo sapiens, UniProt Q8NER1). Put plainly: Antagonist activity at human TRPV1 receptor expressed in HEK293 cells assessed as inhibition of capsaicin-induced intracellular Ca2+ elevation incubated for 5 mins prior to capsaicin-stimulation by spectrofluorimetric analysis. The format is cell-based. The essentials: (§2)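 Fluo-4-loaded HEK293 cells stably expressing human TRPV1 or rat TRPA1, in Tyrode's buffer pH 7.4, received test compound in the cuvette 5 min before agonist: capsaicin 0.1 µM for TRPV1, AITC 100 µM for TRPA1. The [Ca²⁺]i rise with agonist alone was set to 100%. IC50 came from a variable-slope sigmoidal fit. Untransfected-cell signal was subtracted.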

Assay [4] concerns the target T2, Transient receptor potential cation channel subfamily V member 1. The assay can be described thus: Agonist activity at human TRPV1 receptor expressed in HEK293 cells assessed as increase in intracellular Ca2+ concentration by spectrofluorimetric analysis relative to ionomycin. The format is cell-based. Summed up: as §1
The nature of assay [5]: Selectivity ratio of IC50 for FAAH in rat brain membranes to IC50 for MAGL (unknown origin). Type of assay: cell membranes.
The target of assay [6] is T3, Monoglyceride lipase (Homo sapiens, UniProt Q99685).
T3 sequence (Q99685 whole entry): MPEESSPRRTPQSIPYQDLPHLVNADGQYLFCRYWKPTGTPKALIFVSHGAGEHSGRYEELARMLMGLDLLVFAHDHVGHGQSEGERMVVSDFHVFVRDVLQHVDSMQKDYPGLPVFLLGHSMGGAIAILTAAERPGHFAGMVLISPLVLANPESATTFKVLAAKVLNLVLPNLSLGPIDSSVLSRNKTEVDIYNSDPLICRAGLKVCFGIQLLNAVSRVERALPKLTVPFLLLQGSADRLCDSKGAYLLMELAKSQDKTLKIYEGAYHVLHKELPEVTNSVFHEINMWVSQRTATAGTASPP
Put plainly: Inhibition of MAGL (unknown origin) expressed in African green monkey COS7 cell cytosolic fraction assessed as [3H]2-AG hydrolysis to [3H]arachidonic acid after 20 mins by beta counting analysis. On the set-up: species or system COS-7.

Assay [7] addresses T4, Fatty-acid amide hydrolase 1 (Rattus norvegicus, UniProt P97612).
T4 sequence (P97612 whole entry): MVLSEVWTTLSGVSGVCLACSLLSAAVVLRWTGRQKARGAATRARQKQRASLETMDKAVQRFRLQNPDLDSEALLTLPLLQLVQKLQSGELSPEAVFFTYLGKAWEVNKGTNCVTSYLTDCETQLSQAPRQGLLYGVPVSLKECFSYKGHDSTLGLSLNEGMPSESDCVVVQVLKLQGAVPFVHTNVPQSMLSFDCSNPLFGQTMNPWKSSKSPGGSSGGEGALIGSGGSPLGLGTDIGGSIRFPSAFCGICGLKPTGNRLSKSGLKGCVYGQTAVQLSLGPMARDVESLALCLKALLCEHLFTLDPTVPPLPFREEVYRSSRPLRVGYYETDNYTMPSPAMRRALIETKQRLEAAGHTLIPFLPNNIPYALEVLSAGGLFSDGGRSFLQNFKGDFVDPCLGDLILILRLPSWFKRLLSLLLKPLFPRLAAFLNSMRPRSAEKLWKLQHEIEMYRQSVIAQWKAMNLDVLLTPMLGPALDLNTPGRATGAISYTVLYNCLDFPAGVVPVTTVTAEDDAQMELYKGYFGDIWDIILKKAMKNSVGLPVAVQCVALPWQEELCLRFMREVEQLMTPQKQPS
The assay can be described thus: Inhibition of FAAH in rat brain membranes assessed as [14C]AEA hydrolysis to [14C]Ethanolamine after 30 mins by scintillation counting analysis. Type of assay: cell membranes. The essentials:
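Rat brain membranes were incubated with [¹⁴C]AEA in 50 mM Tris-HCl pH 9 for 30 min at 37 °C. Released [¹⁴C]ethanolamine in the aqueous phase was counted by scintillation after CHCl₃/CH₃OH 2/1 extraction. IC50 was the concentration giving 50% inhibition.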

The target in assay [8] is T1, Transient receptor potential cation channel subfamily A member 1. Put plainly: Antagonist activity at rat TRPA1 receptor expressed in HEK293 cells assessed as inhibition of allyl isothiocyanate-induced intracellular Ca2+ elevation incubated for 5 mins prior to allyl isothiocyanate-stimulation by spectrofluorimetric analysis. Type of assay: cell-based. The essentials:
as §2

Assay [9] has as its target T5, Diacylglycerol lipase-alpha (Homo sapiens) (UniProt Q9Y4D2).
T5 sequence (whole entry): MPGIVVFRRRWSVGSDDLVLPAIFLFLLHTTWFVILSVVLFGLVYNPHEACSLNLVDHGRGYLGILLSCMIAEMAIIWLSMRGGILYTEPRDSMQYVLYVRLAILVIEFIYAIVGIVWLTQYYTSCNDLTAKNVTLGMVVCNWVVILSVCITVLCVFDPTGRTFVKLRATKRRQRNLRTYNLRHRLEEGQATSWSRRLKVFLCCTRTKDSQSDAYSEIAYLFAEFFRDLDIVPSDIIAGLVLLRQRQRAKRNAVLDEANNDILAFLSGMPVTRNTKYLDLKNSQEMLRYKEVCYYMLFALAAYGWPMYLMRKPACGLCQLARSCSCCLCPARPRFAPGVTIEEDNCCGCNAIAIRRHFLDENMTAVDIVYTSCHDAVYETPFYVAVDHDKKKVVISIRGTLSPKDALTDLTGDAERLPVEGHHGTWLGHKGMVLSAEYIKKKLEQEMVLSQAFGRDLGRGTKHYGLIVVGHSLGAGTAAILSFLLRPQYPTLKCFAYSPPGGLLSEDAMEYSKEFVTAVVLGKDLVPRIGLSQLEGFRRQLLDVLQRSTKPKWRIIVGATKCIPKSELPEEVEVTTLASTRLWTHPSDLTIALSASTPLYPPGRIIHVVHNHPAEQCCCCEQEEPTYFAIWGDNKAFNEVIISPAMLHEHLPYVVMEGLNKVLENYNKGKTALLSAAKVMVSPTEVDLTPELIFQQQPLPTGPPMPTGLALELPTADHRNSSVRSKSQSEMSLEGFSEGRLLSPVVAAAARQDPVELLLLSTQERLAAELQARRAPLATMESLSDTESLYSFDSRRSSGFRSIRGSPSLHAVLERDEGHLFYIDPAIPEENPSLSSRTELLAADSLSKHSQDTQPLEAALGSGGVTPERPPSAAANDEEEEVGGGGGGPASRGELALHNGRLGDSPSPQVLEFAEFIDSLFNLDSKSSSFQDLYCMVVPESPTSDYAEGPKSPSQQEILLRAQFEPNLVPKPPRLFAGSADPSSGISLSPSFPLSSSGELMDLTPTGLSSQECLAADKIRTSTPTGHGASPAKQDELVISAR
Put plainly: Activation of human recombinant DAGLalpha expressed in African green monkey COS7 cells assessed as increase in 2-arachidonoylglycerol level per mg of extracted lipid at 1 uM preincubated for 10 mins measured after 20 mins by LC-MS analysis in presence of ionomycin (reference value: 2.82 +/- 0.75 pmol). Conditions: COS-7. Type of assay: cell-based. The essentials:
(§3)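 About 10⁶ COS-7 cells overexpressing human recombinant DAGL-α per point, preincubated 10 min with test compound or not, then 20 min at 37 °C with vehicle or ionomycin 3 µM. Cells homogenized in CHCl₃/CH₃OH/Tris-HCl 50 mM pH 7.4 (2/1/1) with 5 pmol d⁸-AEA, d⁵-2-AG and d⁴-OEA as internal standards. Levels in pmol/mg lipid extracted, mean ± SD, n = 4.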

Assay [10] concerns the target T5, Diacylglycerol lipase-alpha (Homo sapiens). The assay can be described thus: Activation of human recombinant DAGLalpha expressed in African green monkey COS7 cells assessed as increase in N-oleoylethanolamine level per mg of extracted lipid at 1 uM preincubated for 10 mins measured after 20 mins by LC-MS analysis in presence of ionomycin (reference value: 1.08 +/- 0.17 pmol). Type of assay: cell-based. As to conditions: COS-7. The essentials:
as §3

Assay [11] has the same target. Put plainly: Activation of human recombinant DAGLalpha expressed in African green monkey COS7 cells assessed as increase in anandamide level per mg of extracted lipid at 1 uM preincubated for 10 mins measured after 20 mins by LC-MS analysis in presence of ionomycin (reference value: 0.16 +/- 004 pmol). Type of assay: cell-based. Conditions: COS-7. Summed up: as §3

Assay [12] addresses T2, Transient receptor potential cation channel subfamily V member 1. The assay can be described thus: Agonist activity at human TRPV1 receptor expressed in HEK293 cells assessed as increase in intracellular Ca2+ concentration by spectrofluorimetric analysis. Type of assay: cell-based. Summed up:
as §1

For assay [13], the target named is TRPA1 (Rattus norvegicus). Put plainly: Agonist activity at GDH-tagged rat TRPA1 receptor expressed in HEK293F cells assessed as increase in intracellular Ca2+ concentration by Fluo-4 spectrofluorimetric assay.
The target in assay [14] is T5, Diacylglycerol lipase-alpha (Homo sapiens). The assay can be described thus: Activation of human recombinant DAGLalpha expressed in African green monkey COS7 cells assessed as increase in 2-arachidonoylglycerol level per mg of extracted lipid at 3 uM preincubated for 10 mins measured after 20 mins by LC-MS analysis (reference value: 2.82 +/- 0.75 pmol). The format is cell-based. As to conditions: COS-7. The essentials: (§4)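 About 10⁶ COS-7 cells overexpressing human recombinant DAGL-α per data point. Cells were preincubated 10 min with compound, then incubated 20 min at 37 °C with vehicle or ionomycin 3 µM. They were then homogenized in CHCl₃/CH₃OH/Tris-HCl 50 mM pH 7.4 (2/1/1) containing 5 pmol each of d⁸-AEA, d⁵-2-AG and d⁴-OEA as internal standards. Results in pmol/mg lipid extracted, means ± SD, n = 4.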

For assay [15] the target is unchanged. Put plainly: Activation of human recombinant DAGLalpha expressed in African green monkey COS7 cells assessed as increase in N-oleoylethanolamine level per mg of extracted lipid at 3 uM preincubated for 10 mins measured after 20 mins by LC-MS analysis (reference value: 1.08 +/- 0.17 pmol). Type of assay: cell-based. As to conditions: COS-7. The essentials:
as §4

For assay [16] the target is unchanged. The assay can be described thus: Activation of human recombinant DAGLalpha expressed in African green monkey COS7 cells assessed as increase in anandamide level per mg of extracted lipid at 3 uM preincubated for 10 mins measured after 20 mins by LC-MS analysis (reference value: 0.16 +/- 004 pmol). The format is cell-based. As to conditions: COS-7. Summed up:
as §4

The structures appear in SMILES notation. Some results are limits rather than exact numbers.

T1 sequence (Q6RI86 whole entry): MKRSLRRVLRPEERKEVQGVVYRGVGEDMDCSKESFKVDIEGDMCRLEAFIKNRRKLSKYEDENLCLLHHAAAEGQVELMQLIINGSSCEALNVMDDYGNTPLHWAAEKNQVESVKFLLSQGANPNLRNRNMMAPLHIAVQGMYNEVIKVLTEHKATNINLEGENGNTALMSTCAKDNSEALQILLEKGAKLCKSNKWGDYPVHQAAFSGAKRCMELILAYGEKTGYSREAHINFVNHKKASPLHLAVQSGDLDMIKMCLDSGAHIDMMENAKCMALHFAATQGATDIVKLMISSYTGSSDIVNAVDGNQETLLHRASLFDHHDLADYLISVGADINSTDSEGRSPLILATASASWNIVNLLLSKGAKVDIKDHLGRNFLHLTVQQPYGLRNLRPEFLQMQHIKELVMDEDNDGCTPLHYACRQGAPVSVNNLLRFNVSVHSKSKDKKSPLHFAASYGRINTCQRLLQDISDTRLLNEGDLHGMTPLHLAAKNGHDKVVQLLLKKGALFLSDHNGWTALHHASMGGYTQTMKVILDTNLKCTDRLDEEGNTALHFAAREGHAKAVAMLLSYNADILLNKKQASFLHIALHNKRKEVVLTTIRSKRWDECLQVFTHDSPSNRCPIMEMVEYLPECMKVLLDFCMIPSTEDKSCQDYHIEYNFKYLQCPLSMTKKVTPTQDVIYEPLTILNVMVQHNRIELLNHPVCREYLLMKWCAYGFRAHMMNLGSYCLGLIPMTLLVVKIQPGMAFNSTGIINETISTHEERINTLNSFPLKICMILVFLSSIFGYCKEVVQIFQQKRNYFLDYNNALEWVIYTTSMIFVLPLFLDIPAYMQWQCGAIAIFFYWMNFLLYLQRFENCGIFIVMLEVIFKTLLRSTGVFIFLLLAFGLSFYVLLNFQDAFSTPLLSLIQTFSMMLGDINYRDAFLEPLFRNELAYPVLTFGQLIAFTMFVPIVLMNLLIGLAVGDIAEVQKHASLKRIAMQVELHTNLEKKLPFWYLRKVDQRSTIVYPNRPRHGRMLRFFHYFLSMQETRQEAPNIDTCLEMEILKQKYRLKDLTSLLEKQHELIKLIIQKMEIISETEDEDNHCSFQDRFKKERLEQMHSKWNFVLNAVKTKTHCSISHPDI
Transient receptor potential cation channel subfamily A member 1 (Rattus norvegicus), sequence (Q6RI86 whole entry): as above
T2 sequence (Q8NER1 whole entry): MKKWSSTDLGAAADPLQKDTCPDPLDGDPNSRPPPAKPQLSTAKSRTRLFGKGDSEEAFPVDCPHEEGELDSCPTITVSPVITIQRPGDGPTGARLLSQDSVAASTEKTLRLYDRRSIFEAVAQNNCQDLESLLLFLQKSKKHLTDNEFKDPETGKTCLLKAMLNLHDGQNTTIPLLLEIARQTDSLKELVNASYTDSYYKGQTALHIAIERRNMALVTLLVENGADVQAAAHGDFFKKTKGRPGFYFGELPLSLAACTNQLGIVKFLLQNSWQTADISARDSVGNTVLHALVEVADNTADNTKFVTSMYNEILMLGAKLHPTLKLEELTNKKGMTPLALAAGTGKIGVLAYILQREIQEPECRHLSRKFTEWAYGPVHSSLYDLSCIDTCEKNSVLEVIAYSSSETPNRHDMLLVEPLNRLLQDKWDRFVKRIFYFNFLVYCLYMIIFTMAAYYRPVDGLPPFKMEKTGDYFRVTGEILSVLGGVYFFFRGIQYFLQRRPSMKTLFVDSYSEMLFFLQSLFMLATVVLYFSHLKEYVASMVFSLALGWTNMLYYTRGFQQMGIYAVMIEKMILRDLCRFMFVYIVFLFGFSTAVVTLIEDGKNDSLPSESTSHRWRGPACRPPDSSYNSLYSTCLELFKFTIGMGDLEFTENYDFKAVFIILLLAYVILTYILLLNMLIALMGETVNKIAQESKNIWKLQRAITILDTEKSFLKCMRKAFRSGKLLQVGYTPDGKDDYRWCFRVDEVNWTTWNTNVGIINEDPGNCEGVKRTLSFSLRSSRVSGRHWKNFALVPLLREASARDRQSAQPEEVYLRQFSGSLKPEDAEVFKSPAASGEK

Take `Cc1cccc(-c2ccc(Cc3nnnn3C(=O)N(C)C)cc2)c1`: in [1], the EC50 (commonly the midpoint of the concentration-response curve) is 32800 nM. Besides, the Efficacy was 233% in assay [2] and below 10% in [4]. The IC50 (as a rule, the midpoint of a concentration-inhibition curve) in assay [3] is above 100000 nM; in assay [6], above 1000 nM; in assay [7], 9.7 nM; in assay [8], 41000 nM. In addition, the Ratio IC50 in assay [5] stood at 39.
For `CN(C)C(=O)n1nnc(Cc2ccc(-c3cccc(O)c3)cc2)n1`, the values for the Activity in [9], in [10] and in assay [11] were 413 pmol, 7.25 pmol and 0.41 pmol, respectively. Besides, the Efficacy in assay [2] and in [4] was below 10% each time. The IC50 in assay [3] is above 100000 nM; in assay [6], 10 nM; in assay [7], 12 nM; in [8], 98900 nM.
For the compound `CN(C(=O)n1nnc(Cc2ccc(-c3ccccc3)cc2)n1)C1CCCCC1`, the EC50 was determined as 150 nM in assay [1], 250 nM in assay [12] and 150 nM in [13]. Besides, the Efficacy in assay [2] was found to be 45.2%; in assay [4], 33.6%. Further, the results for the IC50 in assay [3], in assay [7] and in assay [8] were 9200 nM, 96.3 nM and 15400 nM, respectively.
In the case of `C[C@H](CCC(=O)O)C[C@H](C)C[C@H](C)C(=O)/C=C(\O)[C@H](C)C[C@H](C)C/C=C/[C@@H](C)[C@@H](O)[C@@H](C)[C@@H](O)C[C@@H]1CC[C@@](C)([C@H]2CC[C@@](C)([C@@H](C)O)O2)O1`, the Activity in [14] is 15.7 pmol; in assay [15], 3.99 pmol; in [16], 0.37 pmol.

Source of the values: ChEMBL document CHEMBL2375292, “Biaryl tetrazolyl ureas as inhibitors of endocannabinoid metabolism: modulation at the N-portion and distal phenyl ring” (Eur J Med Chem, 2013).
